Measured values: ChEMBL document CHEMBL1177873, “Synthesis and evaluation of some new benzothiazole derivatives as potential antimicrobial agents” (Eur J Med Chem, 2010)
≈ marks a conversion by molar mass, not a printed value. Calls of active or inactive are those of the source. The rule behind the calls is not given here.

Assays:
Escherichia coli [1] = test: Antibacterial activity against Escherichia coli MTCC 443 at 1 ug/ml after 24 hrs by cup-plate method; format: functional, organism-based
Procedure, shortened: (§1)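 Cup-plate diffusion in nutrient agar, incubated 24 h at 37 °C. Compounds dissolved in DMF and tested at the single concentration given in the line. DMF served as the solvent control and ciprofloxacin as the reference standard. Read-out is the zone of inhibition diameter in mm.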

Bacillus subtilis [2] = test: Antibacterial activity against Bacillus subtilis MTCC 441 at 200 ug/ml after 24 hrs by cup-plate method; format: functional, organism-based; procedure, shortened: as §1
Candida albicans = test: Antifungal activity against Candida albicans MTCC 227 at 30 ug/ml after 48 hrs by cup-plate method; format: functional; details: MTCC 227, 48 h, read-out: DIZ
Procedure, shortened: (§2)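 Cup-plate diffusion on Sabouraud's dextrose agar, incubated 48 h at 28 °C. Compounds in DMF, which also served as the control, with fluconazole as the reference standard.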

Bacillus subtilis [3] = test: Antibacterial activity against Bacillus subtilis MTCC 441 after 24 hrs; format: functional; details: MTCC 441, 24 h
Procedure, shortened: (§3)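 MIC was taken as the lowest concentration giving 100% growth inhibition relative to a drug-free control, after 24 h at 37 °C in nutrient agar. Compounds were dissolved in DMF, and ciprofloxacin was the reference.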

Streptomyces griseus [4] = test: Antibacterial activity against Streptomyces griseus MTCC 1540 after 24 hrs; format: functional; details: MTCC 1540, 24 h; procedure, shortened: as §3
Bacillus subtilis [5] = test: Antibacterial activity against Bacillus subtilis MTCC 441 at 100 ug/ml after 24 hrs by cup-plate method relative to ciprofloxacin; format: functional, organism-based
Bacillus subtilis [6] = test: Antibacterial activity against Bacillus subtilis MTCC 441 at 500 ug/ml after 24 hrs by cup-plate method; format: functional, organism-based; procedure, shortened: as §1
Streptomyces griseus [7] = test: Antibacterial activity against Streptomyces griseus MTCC 1540 at 500 ug/ml after 24 hrs by cup-plate method; format: functional, organism-based; procedure, shortened: as §1
Aspergillus niger = test: Antifungal activity against Aspergillus niger MTCC 282 at 30 ug/ml after 48 hrs by cup-plate method; format: functional; details: MTCC 282, 48 h, read-out: DIZ; procedure, shortened: as §2
Escherichia coli [8] = test: Antibacterial activity against Escherichia coli MTCC 443 at 200 ug/ml after 24 hrs by cup-plate method; format: functional, organism-based; procedure, shortened: as §1
Escherichia coli [9] = test: Antibacterial activity against Escherichia coli MTCC 443 after 24 hrs; format: functional; details: MTCC 443, 24 h; procedure, shortened: as §3
Escherichia coli [10] = test: Antibacterial activity against Escherichia coli MTCC 443 at 500 ug/ml after 24 hrs by cup-plate method; format: functional, organism-based; procedure, shortened: as §1
Escherichia coli [11] = test: Antibacterial activity against Escherichia coli MTCC 443 at 100 ug/ml after 24 hrs by cup-plate method relative to ciprofloxacin; format: functional, organism-based
Streptomyces griseus [12] = test: Antibacterial activity against Streptomyces griseus MTCC 1540 at 10 ug/ml after 24 hrs by cup-plate method relative to ciprofloxacin; format: functional, organism-based
Streptomyces griseus [13] = test: Antibacterial activity against Streptomyces griseus MTCC 1540 at 1 ug/ml after 24 hrs by cup-plate method; format: functional, organism-based; procedure, shortened: as §1
Bacillus subtilis [14] = test: Antibacterial activity against Bacillus subtilis MTCC 441 at 10 ug/ml after 24 hrs by cup-plate method relative to ciprofloxacin; format: functional, organism-based
Bacillus subtilis [15] = test: Antibacterial activity against Bacillus subtilis MTCC 441 at 1 ug/ml after 24 hrs by cup-plate method; format: functional, organism-based; procedure, shortened: as §1
Escherichia coli [16] = test: Antibacterial activity against Escherichia coli MTCC 443 at 10 ug/ml after 24 hrs by cup-plate method; format: functional, organism-based; procedure, shortened: as §1
Streptomyces griseus [17] = test: Antibacterial activity against Streptomyces griseus MTCC 1540 at 200 ug/ml after 24 hrs by cup-plate method; format: functional, organism-based; procedure, shortened: as §1
Streptomyces griseus [18] = test: Antibacterial activity against Streptomyces griseus MTCC 1540 at 100 ug/ml after 24 hrs by cup-plate method relative to ciprofloxacin; format: functional, organism-based
Bacillus subtilis [19] = test: Antibacterial activity against Bacillus subtilis MTCC 441 at 100 ug/ml after 24 hrs by cup-plate method; format: functional, organism-based; procedure, shortened: as §1
Escherichia coli [20] = test: Antibacterial activity against Escherichia coli MTCC 443 at 100 ug/ml after 24 hrs by cup-plate method; format: functional, organism-based; procedure, shortened: as §1
Bacillus subtilis [21] = test: Antibacterial activity against Bacillus subtilis MTCC 441 at 10 ug/ml after 24 hrs by cup-plate method; format: functional, organism-based; procedure, shortened: as §1
Streptomyces griseus [22] = test: Antibacterial activity against Streptomyces griseus MTCC 1540 at 10 ug/ml after 24 hrs by cup-plate method; format: functional, organism-based; procedure, shortened: as §1
Streptomyces griseus [23] = test: Antibacterial activity against Streptomyces griseus MTCC 1540 at 100 ug/ml after 24 hrs by cup-plate method; format: functional, organism-based; procedure, shortened: as §1
Bacillus subtilis [24] = test: Antibacterial activity against Bacillus subtilis MTCC 441 at 200 ug/ml after 24 hrs by cup-plate method relative to ciprofloxacin; format: functional, organism-based
Escherichia coli [25] = test: Antibacterial activity against Escherichia coli MTCC 443 at 10 ug/ml after 24 hrs by cup-plate method relative to ciprofloxacin; format: functional, organism-based
Streptomyces griseus [26] = test: Antibacterial activity against Streptomyces griseus MTCC 1540 at 200 ug/ml after 24 hrs by cup-plate method relative to ciprofloxacin; format: functional, organism-based
Escherichia coli [27] = test: Antibacterial activity against Escherichia coli MTCC 443 at 200 ug/ml after 24 hrs by cup-plate method relative to ciprofloxacin; format: functional, organism-based

SMILES | Activity (Escherichia coli [1]) | Activity (Bacillus subtilis [2]) | zone of inhibition at 30 µg/mL (Candida albicans) | MIC (Bacillus subtilis [3]) | MIC (Streptomyces griseus [4]) | Activity (Bacillus subtilis [5]) | Activity (Bacillus subtilis [6]) | Activity (Streptomyces griseus [7]) | zone of inhibition at 30 µg/mL (Aspergillus niger) | Activity (Escherichia coli [8]) | MIC (Escherichia coli [9]) | Activity (Escherichia coli [10]) | Activity (Escherichia coli [11]) | Activity (Streptomyces griseus [13]) | Activity (Bacillus subtilis [14]) | Activity (Bacillus subtilis [15]) | Activity (Escherichia coli [16]) | Activity (Streptomyces griseus [17]) | Activity (Streptomyces griseus [22]) | Activity (Streptomyces griseus [23]) | also measured
O=[N+]([O-])c1ccccc1/C=N/n1c(S)nnc1CCNc1nc2ccccc2s1 | inactive | Active | < 10 mm | 200 µg/mL (≈ 470 µM) | 200 µg/mL (≈ 470 µM) | Active | Active | Active | 10 mm | Active | 200 µg/mL (≈ 470 µM) | Active | Active | inactive | inactive | inactive | inactive | Active |  |  | Activity (Streptomyces griseus [12]): inactive; Activity (Streptomyces griseus [18]): Active
OC(Cn1cncn1)(Cn1cncn1)c1ccc(F)cc1F [FLUCONAZOLE] |  |  | 22 mm |  |  |  |  |  | 22 mm |  |  |  |  |  |  |  |  |  |  |  | 
O=C(O)c1cn(C2CC2)c2cc(N3CCNCC3)c(F)cc2c1=O [CIPROFLOXACIN] | inactive | Active |  | 10 µg/mL (≈ 30.2 µM) | 10 µg/mL (≈ 30.2 µM) |  | Active | Active |  | Active |  | Active |  | inactive |  | inactive | Active | Active | Active | Active | Activity (Bacillus subtilis [19]): Active; Activity (Escherichia coli [20]): Active; Activity (Bacillus subtilis [21]): Active
COc1ccc(/C=N/n2c(S)nnc2CCNc2nc3ccccc3s2)cc1OC | inactive |  | 22 mm | 500 µg/mL (≈ 1130 µM) | 100 µg/mL (≈ 227 µM) | inactive | Active | Active | 22 mm | Active | 100 µg/mL (≈ 227 µM) | Active |  | inactive |  | inactive | inactive | Active | inactive | Active | Activity (Escherichia coli [20]): Active; Activity (Bacillus subtilis [24]): Active; Activity (Bacillus subtilis [21]): inactive
O=[N+]([O-])c1cccc(/C=N/n2c(S)nnc2CCNc2nc3ccccc3s2)c1 | inactive | Active | 10 mm | 200 µg/mL (≈ 470 µM) | 200 µg/mL (≈ 470 µM) | Active | Active | Active | < 10 mm | Active | 200 µg/mL (≈ 470 µM) | Active | inactive | inactive |  | inactive |  | Active | inactive |  | Activity (Bacillus subtilis [21]): inactive; Activity (Escherichia coli [25]): inactive; Activity (Streptomyces griseus [18]): Active
Sc1nnc(CCNc2nc3ccccc3s2)n1/N=C/c1ccccc1Cl | inactive | Active | 22 mm | 200 µg/mL (≈ 482 µM) | 200 µg/mL (≈ 482 µM) | inactive | Active | Active | 16 mm | Active | 200 µg/mL (≈ 482 µM) | Active | Active | inactive | Active | inactive |  | Active |  | inactive | Activity (Streptomyces griseus [12]): Active; Activity (Escherichia coli [25]): Active
Oc1ccc(/C=N/n2c(S)nnc2CCNc2nc3ccccc3s2)cc1 | inactive | Active | 22 mm | 100 µg/mL (≈ 252 µM) | 100 µg/mL (≈ 252 µM) |  | Active | Active | 10 mm | Active | 200 µg/mL (≈ 504 µM) | Active | Active | inactive | inactive | inactive |  | Active |  | Active | Activity (Bacillus subtilis [19]): Active; Activity (Streptomyces griseus [12]): inactive; Activity (Escherichia coli [25]): inactive
Sc1nnc(CCNc2nc3ccccc3s2)n1/N=C/c1ccccc1 | inactive |  | 22 mm | 500 µg/mL (≈ 1310 µM) | 500 µg/mL (≈ 1310 µM) | inactive | Active | Active | 16 mm |  | 500 µg/mL (≈ 1310 µM) | Active | inactive | inactive |  | inactive | inactive |  | inactive | inactive | Activity (Streptomyces griseus [26]): Active; Activity (Bacillus subtilis [24]): Active; Activity (Bacillus subtilis [21]): inactive; Activity (Escherichia coli [27]): Active
CN(C)c1ccc(/C=N/n2c(S)nnc2CCNc2nc3ccccc3s2)cc1 | inactive | Active | 16 mm | 100 µg/mL (≈ 236 µM) | 100 µg/mL (≈ 236 µM) |  | Active | Active | 10 mm | Active | 100 µg/mL (≈ 236 µM) | Active |  | inactive | inactive | inactive |  | Active | inactive | Active | Activity (Bacillus subtilis [19]): Active; Activity (Escherichia coli [20]): Active; Activity (Escherichia coli [25]): Active
